Results reported in ChEMBL document CHEMBL3102794, “Discovery of 2-pyridineformamide thiosemicarbazones as potent antiausterity agents” (2014).
Activity calls are given as the source filed them. The calls are words filed in the database; no cut-off is given here.

Legend:
[1] = Cytotoxicity against human PANC1 cells in nutrient-deprived medium after 24 hrs by WST-8 assay; format: functional, PANC-1
Method in brief: (§1)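 PANC-1 cells were seeded at 1.5 × 10^4/well and grown 24 h in DMEM at 37 °C, 5% CO2. They were washed with D-PBS, then exposed to serial dilutions in DMEM or NDM for 24 h, with control and blank wells. Viability was read by WST-8 (10% in DMEM, 3 h, A450), averaged over three wells: (test−blank)/(control−blank)×100.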

PANC-1 [2] = experiment: Ratio of arctigenin PC50 to compound PC50 for human PANC1 cells; format: functional
PANC-1 [3] = experiment: Cytotoxicity against human PANC1 cells after 24 hrs by WST-8 assay in presence of DMEM; format: functional, cell-based; method in brief: as §1
PANC-1 [4] = experiment: Induction of apoptosis in human PANC1 cells in nutrient-deprived medium assessed as translocation of phosphatidylserine to external surface at 1 uM after 12 hrs by Annexin V-FITC/propidium iodide staining-based fluorescence microscopy; format: functional, cell-based
Caspase-3 (Homo sapiens) [5] = target: T1, Caspase-3 (Homo sapiens) (UniProt P42574); experiment: Induction of caspase3 (unknown origin) cleavage after 4 hrs by Western blotting analysis in presence of nutrient-deprived medium
T1 sequence (whole entry): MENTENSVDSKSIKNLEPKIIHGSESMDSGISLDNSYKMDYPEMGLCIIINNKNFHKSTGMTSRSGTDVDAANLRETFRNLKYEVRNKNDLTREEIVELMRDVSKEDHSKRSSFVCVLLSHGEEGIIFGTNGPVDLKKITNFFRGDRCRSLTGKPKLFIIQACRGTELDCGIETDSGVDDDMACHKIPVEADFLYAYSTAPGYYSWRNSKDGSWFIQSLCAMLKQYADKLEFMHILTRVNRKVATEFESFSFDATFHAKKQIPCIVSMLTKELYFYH
Method in brief: (§2)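 Proteins were separated by SDS-PAGE (0.1% SDS) and transferred to PVDF. Membranes were blocked, washed in PBS with 0.1% polysorbate 20, and incubated overnight at room temperature with primary antibodies. HRP-conjugated secondary antibody was applied for 45 min at room temperature, and bands were detected by enhanced chemiluminescence.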

Caspase-3 (Homo sapiens) [6] = target: T1, Caspase-3 (Homo sapiens); experiment: Induction of caspase3 (unknown origin) cleavage after 4 hrs by Western blotting analysis in presence of DMEM; method in brief: as §2
Homo sapiens [7] = species on record: Homo sapiens; experiment: Inhibition of AKT (unknown origin) phosphorylation at T308 at 1 to 100 uM after 4 hrs by Western blotting analysis in presence of nutrient-deprived medium; method in brief: as §2
Homo sapiens [8] = species on record: Homo sapiens; experiment: Inhibition of AKT (unknown origin) phosphorylation at S437 at 1 to 100 uM after 4 hrs by Western blotting analysis in presence of nutrient-deprived medium; method in brief: as §2
Homo sapiens [9] = species on record: Homo sapiens; experiment: Inhibition of AKT (unknown origin) phosphorylation at S437 at 100 uM after 4 hrs by Western blotting analysis in presence of DMEM; method in brief: as §2
Homo sapiens [10] = species on record: Homo sapiens; experiment: Inhibition of AKT (unknown origin) phosphorylation at T308 at 100 uM after 4 hrs by Western blotting analysis in presence of DMEM; method in brief: as §2
PANC-1 [11] = experiment: Induction of apoptosis in human PANC1 cells in nutrient-deprived medium assessed as disruption of cell organelles at 1 uM after 24 hrs by phase contrast microscopy relative to control; format: functional, cell-based
Method in brief: (§3)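 Cells were seeded at 1 × 10^6 per 60 mm dish and allowed to attach for 24 h. They were washed twice and treated with 1 µM in DMEM or NDM for 24 h. EB/AO dye mixture (100 µg/ml each, in PBS) was added, and cells were imaged in fluorescent and phase-contrast modes at 40× objective. AO marks viable cells green; EB marks late apoptotic/necrotic cells red.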

PANC-1 [12] = experiment: Induction of apoptosis in human PANC1 cells in nutrient-deprived medium assessed as rupture of cell membrane at 1 uM after 24 hrs by phase contrast microscopy relative to control; format: functional, cell-based; method in brief: as §3
PANC-1 [13] = experiment: Induction of apoptosis in human PANC1 cells in nutrient-deprived medium assessed as cell swelling at 1 uM after 24 hrs by phase contrast microscopy relative to control; format: functional, cell-based; method in brief: as §3
PANC-1 [14] = experiment: Induction of apoptosis in human PANC1 cells in nutrient-deprived medium assessed as late apoptotic and necrotic cells at 1 uM after 24 hrs by ethidium bromide/acridine orange staining-based fluorescence microscopy relative to control; format: functional, cell-based; method in brief: as §3

| Compound | PC50 [1] [µM] | further results |
| --- | --- | --- |
| N/C(=N\NC(=S)N1CCOCC1)c1ccccn1 | 1.6 | – |
| Cc1ccnc(/C(N)=N/NC(=S)N2CCCC2)c1 | 0.37 | Ratio (PANC-1 [2]): 2 |
| Cc1ccnc(/C(N)=N/NC(=S)N2CCSCC2)c1 | 1.9 | – |
| COc1cc(C[C@H]2C(=O)OC[C@@H]2Cc2ccc(OC)c(OC)c2)ccc1O [ARCTIGENIN] | 0.85 | – |
| Cc1ccnc(/C(N)=N/NC(=S)N2CCOCC2)c1 | 1.8 | – |
| N/C(=N\NC(=S)N1CCCCCC1)c1ccccn1 | 1.4 | – |
| CC(=O)O[C@H]1C(=O)[C@@]2(C)[C@H]([C@H](OC(=O)c3ccccc3)[C@]3(O)C[C@H](OC(=O)[C@H](O)[C@@H](NC(=O)c4ccccc4)c4ccccc4)C(C)=C1C3(C)C)[C@]1(OC(C)=O)CO[C@@H]1C[C@@H]2O [PACLITAXEL] | >200 | – |
| Cc1ccnc(/C(N)=N/NC(=S)N2CCCCC2)c1 | 1.8 | – |
| Nc1ccn([C@@H]2O[C@H](CO)[C@@H](O)C2(F)F)c(=O)n1 [GEMCITABINE] | >200 | Activity (PANC-1 [3]): inactive |
| N/C(=N\NC(=S)N1CCCCC1)c1ccccn1 | 1.6 | – |
| Cc1ccnc(/C(N)=N/NC(=S)N2CCCCCC2)c1 | 1.7 | – |
| Cc1ccnc(/C(N)=N/NC(=S)N2CCN(c3ccccn3)CC2)c1 | 0.68 | – |
| N/C(=N\NC(=S)N1CCN(c2ccccn2)CC1)c1ccccn1 | 0.78 | Activity (PANC-1 [4]): Active; Activity (Caspase-3 (Homo sapiens) [5]): Dose-dependent effect; Activity (Caspase-3 (Homo sapiens) [6]): Dose-dependent effect; inhibition (Homo sapiens [7]): inactive; inhibition (Homo sapiens [8]): inactive; inhibition (Homo sapiens [9]): inactive; inhibition (Homo sapiens [10]): inactive; Activity (PANC-1 [11]): Active; Activity (PANC-1 [12]): Active; Activity (PANC-1 [13]): Active; Activity (PANC-1 [14]): Active |
| N/C(=N\NC(=S)N1CCSCC1)c1ccccn1 | 1.9 | – |
| N/C(=N\NC(=S)N1CCCC1)c1ccccn1 | 0.78 | – |
